Data from ChEMBL document CHEMBL2346629, “Discovery and characterization of novel allosteric FAK inhibitors” (Eur J Med Chem, 2013).

Tests used:
[1] = target: Serine/threonine-protein kinase PAK 3 (Homo sapiens) (UniProt O75914); assay: Inhibition of PAK3 (unknown origin) using [gamma-33P]ATP assessed as residual activity at 3 uM
[2] = target: Serine/threonine-protein kinase PAK 2 (Homo sapiens) (UniProt Q13177); assay: Inhibition of PAK2 (unknown origin) using [gamma-33P]ATP assessed as residual activity at 3 uM
[3] = target: Serine/threonine-protein kinase Nek9 (Homo sapiens) (UniProt Q8TD19); assay: Inhibition of NEK9 (unknown origin) using [gamma-33P]ATP assessed as residual activity at 3 uM
[4] = target: MAP kinase-interacting serine/threonine-protein kinase 2 (Homo sapiens) (UniProt Q9HBH9); assay: Inhibition of MNK2 (unknown origin) using [gamma-33P]ATP assessed as residual activity at 3 uM
Sequence of MAP kinase-interacting serine/threonine-protein kinase 2 (Homo sapiens) (Q9HBH9 whole entry, looked up): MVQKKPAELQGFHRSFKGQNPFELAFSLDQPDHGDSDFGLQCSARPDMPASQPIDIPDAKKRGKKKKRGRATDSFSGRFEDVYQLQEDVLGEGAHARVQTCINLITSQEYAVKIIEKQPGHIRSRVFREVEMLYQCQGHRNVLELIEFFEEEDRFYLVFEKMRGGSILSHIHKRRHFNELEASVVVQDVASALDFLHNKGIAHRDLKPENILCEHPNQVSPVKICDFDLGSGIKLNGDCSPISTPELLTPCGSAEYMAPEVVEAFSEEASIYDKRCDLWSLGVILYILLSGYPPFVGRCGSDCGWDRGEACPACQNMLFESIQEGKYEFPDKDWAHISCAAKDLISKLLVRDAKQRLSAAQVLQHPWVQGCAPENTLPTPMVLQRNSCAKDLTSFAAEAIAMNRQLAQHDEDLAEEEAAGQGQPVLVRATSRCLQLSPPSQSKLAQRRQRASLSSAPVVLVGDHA

[5] = target: Myosin light chain kinase 2, skeletal/cardiac muscle (Homo sapiens) (UniProt Q9H1R3); assay: Inhibition of MLCK2 (unknown origin) using [gamma-33P]ATP assessed as residual activity at 3 uM
In short: (§1)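 Contract radiometric panel screen of 288 kinases (261 wild-type, 27 mutant). Inhibition was read by [gamma-33P]ATP radioactivity incorporation.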

[6] = target: Maternal embryonic leucine zipper kinase (Homo sapiens) (UniProt Q14680); assay: Inhibition of MELK (unknown origin) using [gamma-33P]ATP assessed as residual activity at 3 uM; in short: as §1
[7] = target: Serine/threonine-protein kinase MARK2 (Homo sapiens) (UniProt Q7KZI7); assay: Inhibition of MARK2 (unknown origin) using [gamma-33P]ATP assessed as residual activity at 3 uM; in short: as §1
Sequence of Serine/threonine-protein kinase MARK2 (Homo sapiens) (Q7KZI7 whole entry): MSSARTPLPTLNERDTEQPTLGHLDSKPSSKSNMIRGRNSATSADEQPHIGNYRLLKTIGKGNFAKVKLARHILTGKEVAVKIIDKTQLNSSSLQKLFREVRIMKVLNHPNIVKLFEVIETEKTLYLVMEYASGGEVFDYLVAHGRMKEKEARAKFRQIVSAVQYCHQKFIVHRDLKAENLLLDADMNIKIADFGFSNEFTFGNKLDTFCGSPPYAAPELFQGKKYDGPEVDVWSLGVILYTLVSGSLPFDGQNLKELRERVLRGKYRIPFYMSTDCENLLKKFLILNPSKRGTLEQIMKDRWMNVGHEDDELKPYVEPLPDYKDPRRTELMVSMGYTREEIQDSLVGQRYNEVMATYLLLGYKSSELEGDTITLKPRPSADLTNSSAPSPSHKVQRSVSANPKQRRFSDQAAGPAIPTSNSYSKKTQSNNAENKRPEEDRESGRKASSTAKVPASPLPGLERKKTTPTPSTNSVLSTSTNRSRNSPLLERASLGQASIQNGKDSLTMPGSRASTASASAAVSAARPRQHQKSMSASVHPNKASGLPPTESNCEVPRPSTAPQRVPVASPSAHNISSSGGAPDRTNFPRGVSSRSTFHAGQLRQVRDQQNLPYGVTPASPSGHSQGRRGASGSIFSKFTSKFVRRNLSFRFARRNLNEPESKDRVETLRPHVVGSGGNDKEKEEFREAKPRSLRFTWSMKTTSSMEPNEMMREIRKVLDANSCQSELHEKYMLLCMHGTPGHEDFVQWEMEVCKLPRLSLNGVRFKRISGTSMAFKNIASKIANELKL

[8] = target: Dual specificity protein kinase CLK2 (Homo sapiens) (UniProt P49760); assay: Inhibition of CLK2 (unknown origin) using [gamma-33P]ATP assessed as residual activity at 3 uM
In short: (§2)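 Reaction Biology HotSpot radiometric profiling panel of 288 kinases (261 wild-type, 27 mutant). Kinase activity was read out by incorporation of [γ-33P]ATP.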

[9] = target: Casein kinase II subunit alpha (Homo sapiens) (UniProt P68400); assay: Inhibition of CK2a (unknown origin) using [gamma-33P]ATP assessed as residual activity at 3 uM; in short: as §2
[10] = target: Serine/threonine-protein kinase Chk1 (Homo sapiens) (UniProt O14757); assay: Inhibition of CHK1 (unknown origin) using [gamma-33P]ATP assessed as residual activity at 3 uM
In short: (§3)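 Radiometric profiling across 288 kinases (261 wild-type, 27 mutant), run as an outsourced service. Inhibition read out as [gamma-33P]ATP incorporation into substrate.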

[11] = target: Cyclin-dependent kinase 4/cyclin D1 (Homo sapiens) (UniProt P11802+P24385); assay: Inhibition of CDK4/cyclinD1 (unknown origin) using [gamma-33P]ATP assessed as residual activity at 3 uM; type: protein-complex assay; in short: as §3
[12] = target: Calcium/calmodulin-dependent protein kinase type IV (Homo sapiens) (UniProt Q16566); assay: Inhibition of CAMK4 (unknown origin) using [gamma-33P]ATP assessed as residual activity at 3 uM; in short: as §3
[13] = test system: Fibroblast growth factor receptor 1 (Homo sapiens), P11362 [V561M]; assay: Inhibition of FGFR1 V561M mutant (unknown origin) using [gamma-33P]ATP assessed as residual activity at 3 uM; in short: as §2
[14] = test system: Mast/stem cell growth factor receptor Kit (Homo sapiens), P10721 [D816H]; assay: Inhibition of c-Kit D816H mutant (unknown origin) using [gamma-33P]ATP assessed as residual activity at 3 uM
[15] = target: Tyrosine-protein kinase ITK/TSK (Homo sapiens) (UniProt Q08881); assay: Inhibition of ITK (unknown origin) using [gamma-33P]ATP assessed as residual activity at 3 uM
In short: (§4)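 Radiometric kinase profiling service covering 288 kinases (261 wild-type, 27 mutant). Inhibition was read as incorporation from [γ-³³P]ATP.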

[16] = target: Aurora kinase A (Homo sapiens) (UniProt O14965); assay: Inhibition of Aurora A (unknown origin) using [gamma-33P]ATP assessed as residual activity at 3 uM; in short: as §3
[17] = target: Tyrosine-protein kinase Yes (Homo sapiens, UniProt P07947); assay: Inhibition of YES (unknown origin) using [gamma-33P]ATP assessed as residual activity at 3 uM
Sequence of Tyrosine-protein kinase Yes (P07947 whole entry, looked up): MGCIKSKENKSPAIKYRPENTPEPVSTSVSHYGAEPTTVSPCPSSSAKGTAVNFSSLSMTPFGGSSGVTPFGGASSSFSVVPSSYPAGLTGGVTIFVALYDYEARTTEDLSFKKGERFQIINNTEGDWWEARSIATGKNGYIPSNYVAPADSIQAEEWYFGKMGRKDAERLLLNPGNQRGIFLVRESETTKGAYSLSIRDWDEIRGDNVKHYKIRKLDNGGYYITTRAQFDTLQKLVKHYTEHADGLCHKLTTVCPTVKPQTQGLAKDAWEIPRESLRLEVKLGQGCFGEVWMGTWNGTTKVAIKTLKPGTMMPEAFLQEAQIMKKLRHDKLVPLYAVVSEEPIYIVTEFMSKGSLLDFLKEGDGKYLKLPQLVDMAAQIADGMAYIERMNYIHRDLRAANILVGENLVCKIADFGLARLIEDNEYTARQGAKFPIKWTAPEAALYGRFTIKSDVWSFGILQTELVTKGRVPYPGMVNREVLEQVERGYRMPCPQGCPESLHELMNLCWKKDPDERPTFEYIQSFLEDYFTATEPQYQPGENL

[18] = target: Wee1-like protein kinase (Homo sapiens) (UniProt P30291); assay: Inhibition of WEE1 (unknown origin) using [gamma-33P]ATP assessed as residual activity at 3 uM
[19] = target: NT-3 growth factor receptor (Homo sapiens) (UniProt Q16288); assay: Inhibition of TRKC (unknown origin) using [gamma-33P]ATP assessed as residual activity at 3 uM
[20] = target: Angiopoietin-1 receptor (Homo sapiens) (UniProt Q02763); assay: Inhibition of TIE2 (unknown origin) using [gamma-33P]ATP assessed as residual activity at 3 uM
[21] = target: Tyrosine-protein kinase Tec (Homo sapiens) (UniProt P42680); assay: Inhibition of TEC (unknown origin) using [gamma-33P]ATP assessed as residual activity at 3 uM
[22] = target: Proto-oncogene tyrosine-protein kinase ROS (Homo sapiens) (UniProt P08922); assay: Inhibition of ROS (unknown origin) using [gamma-33P]ATP assessed as residual activity at 3 uM
Sequence of Proto-oncogene tyrosine-protein kinase ROS (Homo sapiens) (P08922 whole entry): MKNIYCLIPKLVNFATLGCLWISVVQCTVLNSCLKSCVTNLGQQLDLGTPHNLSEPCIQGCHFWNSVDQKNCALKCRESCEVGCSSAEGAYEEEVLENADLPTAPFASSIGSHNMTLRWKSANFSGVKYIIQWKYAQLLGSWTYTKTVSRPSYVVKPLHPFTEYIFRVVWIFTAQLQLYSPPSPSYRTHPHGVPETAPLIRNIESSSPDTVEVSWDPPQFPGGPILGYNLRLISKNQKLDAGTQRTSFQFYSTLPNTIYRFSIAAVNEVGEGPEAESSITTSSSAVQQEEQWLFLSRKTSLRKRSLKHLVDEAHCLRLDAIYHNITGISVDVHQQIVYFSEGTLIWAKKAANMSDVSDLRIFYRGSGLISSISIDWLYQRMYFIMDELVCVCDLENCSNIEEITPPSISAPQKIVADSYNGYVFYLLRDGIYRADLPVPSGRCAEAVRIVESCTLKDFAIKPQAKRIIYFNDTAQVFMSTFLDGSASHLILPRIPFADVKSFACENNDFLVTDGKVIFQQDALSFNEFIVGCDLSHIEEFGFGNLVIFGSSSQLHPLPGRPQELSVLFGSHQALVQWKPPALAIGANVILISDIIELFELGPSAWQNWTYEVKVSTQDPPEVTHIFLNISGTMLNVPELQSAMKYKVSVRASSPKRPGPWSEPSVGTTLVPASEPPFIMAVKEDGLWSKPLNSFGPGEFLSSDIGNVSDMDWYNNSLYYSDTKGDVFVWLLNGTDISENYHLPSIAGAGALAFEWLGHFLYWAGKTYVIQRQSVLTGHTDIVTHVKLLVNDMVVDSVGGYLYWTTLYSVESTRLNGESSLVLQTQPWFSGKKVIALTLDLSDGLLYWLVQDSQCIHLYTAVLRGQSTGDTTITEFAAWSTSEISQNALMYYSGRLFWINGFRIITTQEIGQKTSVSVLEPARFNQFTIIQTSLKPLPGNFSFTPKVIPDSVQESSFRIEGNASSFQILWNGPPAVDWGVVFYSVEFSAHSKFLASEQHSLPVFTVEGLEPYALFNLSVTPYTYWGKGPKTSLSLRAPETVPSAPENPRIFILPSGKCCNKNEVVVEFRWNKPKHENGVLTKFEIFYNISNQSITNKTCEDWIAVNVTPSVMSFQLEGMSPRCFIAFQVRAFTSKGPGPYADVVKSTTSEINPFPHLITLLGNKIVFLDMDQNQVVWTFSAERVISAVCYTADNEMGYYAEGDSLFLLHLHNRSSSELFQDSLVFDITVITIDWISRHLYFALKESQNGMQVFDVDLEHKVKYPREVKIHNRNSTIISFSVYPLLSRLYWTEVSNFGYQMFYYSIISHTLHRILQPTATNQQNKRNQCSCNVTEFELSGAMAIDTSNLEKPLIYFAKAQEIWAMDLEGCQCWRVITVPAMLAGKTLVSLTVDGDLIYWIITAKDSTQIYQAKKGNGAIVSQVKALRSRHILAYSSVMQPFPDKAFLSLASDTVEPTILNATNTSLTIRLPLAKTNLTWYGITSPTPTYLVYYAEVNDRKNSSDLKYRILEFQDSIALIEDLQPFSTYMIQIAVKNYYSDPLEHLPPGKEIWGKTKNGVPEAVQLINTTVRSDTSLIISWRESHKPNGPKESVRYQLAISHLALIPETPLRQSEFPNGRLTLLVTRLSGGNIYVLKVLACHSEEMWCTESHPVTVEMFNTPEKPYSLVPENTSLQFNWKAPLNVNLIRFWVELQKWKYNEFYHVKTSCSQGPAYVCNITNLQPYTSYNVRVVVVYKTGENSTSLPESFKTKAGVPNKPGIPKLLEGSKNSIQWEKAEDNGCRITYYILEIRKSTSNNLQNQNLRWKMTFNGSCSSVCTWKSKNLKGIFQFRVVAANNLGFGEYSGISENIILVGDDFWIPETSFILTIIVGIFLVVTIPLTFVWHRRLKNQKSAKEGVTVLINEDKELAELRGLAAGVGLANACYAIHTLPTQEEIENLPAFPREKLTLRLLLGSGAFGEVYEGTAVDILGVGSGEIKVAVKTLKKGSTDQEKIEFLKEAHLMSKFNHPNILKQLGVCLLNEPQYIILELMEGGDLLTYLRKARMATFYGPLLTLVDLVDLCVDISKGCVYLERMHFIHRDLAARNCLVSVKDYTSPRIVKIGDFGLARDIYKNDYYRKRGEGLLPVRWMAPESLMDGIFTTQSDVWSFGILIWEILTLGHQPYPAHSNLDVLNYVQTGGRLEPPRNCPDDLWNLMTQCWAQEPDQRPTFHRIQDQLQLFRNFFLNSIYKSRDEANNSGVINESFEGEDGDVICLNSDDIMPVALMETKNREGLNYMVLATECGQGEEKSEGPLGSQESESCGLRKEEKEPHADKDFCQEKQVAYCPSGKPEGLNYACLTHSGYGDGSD

[23] = target: Proto-oncogene tyrosine-protein kinase receptor Ret (Homo sapiens) (UniProt P07949); assay: Inhibition of RET (unknown origin) using [gamma-33P]ATP assessed as residual activity at 3 uM
[24] = target: Macrophage colony-stimulating factor 1 receptor (Homo sapiens) (UniProt P07333); assay: Inhibition of FMS (unknown origin) using [gamma-33P]ATP assessed as residual activity at 3 uM; in short: as §4
[25] = target: Receptor tyrosine-protein kinase erbB-4 (Homo sapiens) (UniProt Q15303); assay: Inhibition of ErbB4 (unknown origin) using [gamma-33P]ATP assessed as residual activity at 3 uM; in short: as §2
[26] = target: Ephrin type-A receptor 2 (Homo sapiens) (UniProt P29317); assay: Inhibition of EPHA2 (unknown origin) using [gamma-33P]ATP assessed as residual activity at 3 uM; in short: as §2
[27] = target: Protein kinase C beta type (Homo sapiens) (UniProt P05771); assay: Inhibition of PKCb1 (unknown origin) using [gamma-33P]ATP assessed as residual activity at 3 uM
Sequence of Protein kinase C beta type (Homo sapiens) (P05771 2-671 limits assumed): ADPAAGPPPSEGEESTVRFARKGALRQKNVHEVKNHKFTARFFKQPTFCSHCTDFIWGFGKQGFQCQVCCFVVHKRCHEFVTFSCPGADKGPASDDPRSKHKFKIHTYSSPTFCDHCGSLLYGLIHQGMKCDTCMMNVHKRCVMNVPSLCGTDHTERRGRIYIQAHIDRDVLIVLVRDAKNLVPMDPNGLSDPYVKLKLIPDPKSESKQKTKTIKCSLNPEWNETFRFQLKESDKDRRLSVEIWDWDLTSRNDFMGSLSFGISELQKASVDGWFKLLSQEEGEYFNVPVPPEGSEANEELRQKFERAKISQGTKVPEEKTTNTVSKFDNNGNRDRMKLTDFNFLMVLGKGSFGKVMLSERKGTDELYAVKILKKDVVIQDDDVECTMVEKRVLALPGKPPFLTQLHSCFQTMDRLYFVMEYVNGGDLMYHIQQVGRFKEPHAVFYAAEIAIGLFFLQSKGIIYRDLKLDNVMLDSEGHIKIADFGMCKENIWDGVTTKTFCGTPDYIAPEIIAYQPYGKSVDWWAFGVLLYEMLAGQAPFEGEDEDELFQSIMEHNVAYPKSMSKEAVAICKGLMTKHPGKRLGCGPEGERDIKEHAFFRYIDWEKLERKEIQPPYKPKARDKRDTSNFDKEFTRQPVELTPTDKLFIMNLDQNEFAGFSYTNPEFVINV

[28] = target: Protein kinase C alpha type (Homo sapiens) (UniProt P17252); assay: Inhibition of PKCa (unknown origin) using [gamma-33P]ATP assessed as residual activity at 3 uM
[29] = target: Dual specificity tyrosine-phosphorylation-regulated kinase 3 (Homo sapiens) (UniProt O43781); assay: Inhibition of DYRK3 (unknown origin) using [gamma-33P]ATP assessed as residual activity at 3 uM; in short: as §2
[30] = target: Serine/threonine-protein kinase pim-1 (Homo sapiens) (UniProt P11309); assay: Inhibition of PIM1 (unknown origin) using [gamma-33P]ATP assessed as residual activity at 3 uM
[31] = target: Platelet-derived growth factor receptor alpha (Homo sapiens) (UniProt P16234); assay: Inhibition of PDGFRa (unknown origin) using [gamma-33P]ATP assessed as residual activity at 3 uM

## CCc1ccc(-c2ccc3c(c2)-c2[nH]ncc2S(=O)(=O)N3C)cc1
[1]
  Activity: 95%
[2]
  Activity: 94%
[3]
  Activity: 78%
[4]
  Activity: 89%
[5]
  Activity: 96%
[6]
  Activity: 76%
[7]
  Activity: 91%
[8]
  Activity: 68%
[9]
  Activity: 89%
[10]
  Activity: 81%
[11]
  Activity: 89%
[12]
  Activity: 95%
[13]
  Activity: 98%
[14]
  Activity: 52%
[15]
  Activity: 88%
[16]
  Activity: 90%
[17]
  Activity: 29%
[18]
  Activity: 91%
[19]
  Activity: 95%
[20]
  Activity: 91%
[21]
  Activity: 102%
[22]
  Activity: 95%
[23]
  Activity: 94%
[24]
  Activity: 96%
[25]
  Activity: 90%
[26]
  Activity: 90%
[27]
  Activity: 101%
[28]
  Activity: 86%
[29]
  Activity: 100%
[30]
  Activity: 96%
[31]
  Activity: 87%
